Data from ChEMBL document CHEMBL1250503, “Stereoselective synthesis and biological evaluation of (R)-rugulactone, (6R)-((4R)-hydroxy-6-phenyl-hex-2-enyl)-5,6-dihydro-pyran-2-one and its 4S epimer” (2010).
Converted amounts (≈) assume the structure as drawn.

Experiments:
Assay type in all cases: functional
Rhizopus arrhizus [1] = test: Antifungal activity against Rhizopus oryzae MTCC 262 at 100 ug/ml after 24 to 96 hrs by agar cup diffusion method; settings: read-out: DIZ
Procedure, shortened: (§1)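 Agar cup diffusion on autoclaved Potato Dextrose Agar. 0.5 ml of 24 h old test-organism culture was spread over the solidified agar, and 6 mm cups were bored. Compounds were dissolved in DMSO and added to the cups at two concentrations. A clotrimazole control was included. Plates were held at room temperature for 24–96 h, and inhibition zone diameters were measured.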

Klebsiella pneumoniae = test: Antibacterial activity against Klebsiella pneumoniae MTCC 39 by broth dilution method
Procedure, shortened: (§2)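 Broth dilution per National Committee for Clinical Laboratory (NCCL) standards against a bacterial panel. The read-out is the minimum inhibitory concentration (MIC).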

Staphylococcus aureus = test: Antibacterial activity against Staphylococcus aureus MTCC 96 by broth dilution method; procedure, shortened: as §2
Pseudomonas aeruginosa = test: Antibacterial activity against Pseudomonas aeruginosa MTCC 741 by broth dilution method; procedure, shortened: as §2
Candida albicans [2] = test: Antifungal activity against Candida albicans MTCC 227 at 100 ug/ml after 24 to 96 hrs by agar cup diffusion method; settings: read-out: DIZ; procedure, shortened: as §1
[3] = system: Staphylococcus epidermidis; test: Antibacterial activity against Staphylococcus epidermidis MTCC 437 by broth dilution method; procedure, shortened: as §2
Saccharomyces cerevisiae [4] = test: Antifungal activity against Saccharomyces cerevisiae MTCC 171 at 100 ug/ml after 24 to 96 hrs by agar cup diffusion method; settings: read-out: DIZ; procedure, shortened: as §1
Aspergillus niger [5] = test: Antifungal activity against Aspergillus niger MTCC 1344 at 100 ug/ml after 24 to 96 hrs by agar cup diffusion method; settings: read-out: DIZ; procedure, shortened: as §1
Saccharomyces cerevisiae [6] = test: Antifungal activity against Saccharomyces cerevisiae MTCC 171 at 30 ug/ml after 24 to 96 hrs by agar cup diffusion method; settings: read-out: DIZ; procedure, shortened: as §1
Aspergillus niger [7] = test: Antifungal activity against Aspergillus niger MTCC 1344 at 30 ug/ml after 24 to 96 hrs by agar cup diffusion method; settings: read-out: DIZ; procedure, shortened: as §1
Escherichia coli = test: Antibacterial activity against Escherichia coli MTCC 443 by broth dilution method; procedure, shortened: as §2
Candida albicans [8] = test: Antifungal activity against Candida albicans MTCC 227 at 30 ug/ml after 24 to 96 hrs by agar cup diffusion method; settings: read-out: DIZ; procedure, shortened: as §1
Rhizopus arrhizus [9] = test: Antifungal activity against Rhizopus oryzae MTCC 262 at 30 ug/ml after 24 to 96 hrs by agar cup diffusion method; settings: read-out: DIZ; procedure, shortened: as §1
Bacillus subtilis = test: Antibacterial activity against Bacillus subtilis MTCC 441 by broth dilution method; procedure, shortened: as §2

SMILES | zone of inhibition at 100 µg/mL (Rhizopus arrhizus [1]) | MIC (Klebsiella pneumoniae) | MIC (Staphylococcus aureus) | MIC (Pseudomonas aeruginosa) | zone of inhibition at 100 µg/mL (Candida albicans [2]) | MIC [3] | zone of inhibition at 100 µg/mL (Saccharomyces cerevisiae [4]) | zone of inhibition at 100 µg/mL (Aspergillus niger [5]) | zone of inhibition at 30 µg/mL (Saccharomyces cerevisiae [6]) | zone of inhibition at 30 µg/mL (Aspergillus niger [7]) | MIC (Escherichia coli) | zone of inhibition at 30 µg/mL (Candida albicans [8]) | zone of inhibition at 30 µg/mL (Rhizopus arrhizus [9]) | MIC (Bacillus subtilis)
O=C1C=CC[C@@H](C/C=C/[C@H](O)CCc2ccccc2)O1 | 14 mm | 100 µg/mL (≈ 367 µM) | 50 µg/mL (≈ 184 µM) | 25 µg/mL (≈ 91.8 µM) | 10 mm | 50 µg/mL (≈ 184 µM) | 11 mm | 14 mm | 8 mm | 11 mm | 100 µg/mL (≈ 367 µM) | 8 mm | 12 mm | 100 µg/mL (≈ 367 µM)
O=C1C=CC[C@@H](C/C=C/[C@@H](O)CCc2ccccc2)O1 | 16 mm | 100 µg/mL (≈ 367 µM) | 100 µg/mL (≈ 367 µM) | 50 µg/mL (≈ 184 µM) | 8 mm | 100 µg/mL (≈ 367 µM) | 10 mm | 12 mm | 8 mm | 9 mm | 100 µg/mL (≈ 367 µM) | 9 mm | 12 mm | 50 µg/mL (≈ 184 µM)
Clc1ccccc1C(c1ccccc1)(c1ccccc1)n1ccnc1 [CLOTRIMAZOLE] | – | – | – | – | – | – | – | – | 23 mm | 18 mm | – | 22 mm | 21 mm | –
O=C1CN(/N=C/c2ccc([N+](=O)[O-])o2)C(=O)N1 [NITROFURANTOIN] | – | 50 µg/mL (≈ 210 µM) | 50 µg/mL (≈ 210 µM) | 100 µg/mL (≈ 420 µM) | – | 50 µg/mL (≈ 210 µM) | – | – | – | – | 25 µg/mL (≈ 105 µM) | – | – | 100 µg/mL (≈ 420 µM)
CC1(C)S[C@@H]2[C@H](NC(=O)Cc3ccccc3)C(=O)N2[C@H]1C(=O)O [PENICILLIN G] | – | – | 1.56 µg/mL (≈ 4.67 µM) | – | – | 1.56 µg/mL (≈ 4.67 µM) | – | – | – | – | – | – | – | 1.56 µg/mL (≈ 4.67 µM)
O=C(/C=C/C[C@@H]1CC=CC(=O)O1)CCc1ccccc1 [R-RUGULACTONE] | 12 mm | 25 µg/mL (≈ 92.5 µM) | 50 µg/mL (≈ 185 µM) | 12.5 µg/mL (≈ 46.2 µM) | 8 mm | 50 µg/mL (≈ 185 µM) | 8 mm | 16 mm | 7 mm | 14 mm | 50 µg/mL (≈ 185 µM) | 7 mm | 11 mm | 100 µg/mL (≈ 370 µM)
CN[C@@H]1[C@H](O[C@H]2[C@H](O[C@H]3[C@H](O)[C@@H](O)[C@H](N=C(N)N)[C@@H](O)[C@@H]3N=C(N)N)O[C@@H](C)[C@]2(O)C=O)O[C@@H](CO)[C@H](O)[C@H]1O [STREPTOMYCIN] | – | 1.56 µg/mL (≈ 2.69 µM) | – | 1.56 µg/mL (≈ 2.69 µM) | – | – | – | – | – | – | 1.56 µg/mL (≈ 2.69 µM) | – | – | –
